# Test results: ChEMBL document CHEMBL1130137, “Substituted (pyridylmethoxy)naphthalenes as potent and orally active 5-lipoxygenase inhibitors; synthesis, biological profile, and pharmacokinetics of L-739,010” (J Med Chem, 1997)
# Tests used:
# [1] = biological target: T1, Polyunsaturated fatty acid 5-lipoxygenase (Homo sapiens, UniProt P09917); assay: Inhibition of oxidation of arachidonic acid by human 5-Lipoxygenase using spectrophotometric assay; format: functional
# T1 sequence (P09917 whole entry): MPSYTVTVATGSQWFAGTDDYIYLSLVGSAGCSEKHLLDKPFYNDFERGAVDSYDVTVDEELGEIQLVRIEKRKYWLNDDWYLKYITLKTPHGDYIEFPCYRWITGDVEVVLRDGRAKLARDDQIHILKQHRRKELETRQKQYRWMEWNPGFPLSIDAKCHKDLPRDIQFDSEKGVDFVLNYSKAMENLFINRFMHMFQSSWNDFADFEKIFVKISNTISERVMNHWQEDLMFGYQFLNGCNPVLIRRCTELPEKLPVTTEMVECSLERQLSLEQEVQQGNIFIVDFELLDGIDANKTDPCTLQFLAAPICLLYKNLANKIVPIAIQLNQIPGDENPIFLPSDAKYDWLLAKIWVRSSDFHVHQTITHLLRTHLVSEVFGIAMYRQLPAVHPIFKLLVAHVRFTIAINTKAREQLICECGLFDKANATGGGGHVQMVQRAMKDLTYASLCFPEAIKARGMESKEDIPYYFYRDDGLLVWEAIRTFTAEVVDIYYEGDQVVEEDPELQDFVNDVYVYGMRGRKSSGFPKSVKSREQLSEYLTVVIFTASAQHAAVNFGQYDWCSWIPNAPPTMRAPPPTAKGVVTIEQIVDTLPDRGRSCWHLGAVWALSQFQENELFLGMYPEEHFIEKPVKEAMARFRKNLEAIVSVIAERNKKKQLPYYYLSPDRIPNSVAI
# In short: (§1)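 Soluble extracts of Sf9 insect cells overexpressing human 5-LO; arachidonic acid oxidation followed spectrophotometrically as 5-H(P)ETE production; IC50 values.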
# [2] = organism: Homo sapiens; assay: Compound was evaluated for production of leukotriene B4 in human whole blood (HWB) activated with ionophore A-23187.; format: functional
# In short: (§2)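 LTB4 generation triggered by Ca2+ ionophore A23187 in human peripheral blood polymorphonuclear leukocytes or in human whole blood; inhibitor potency expressed as IC50 (nM).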
# [3] = organism: Homo sapiens; assay: Compound was evaluated for production of leukotriene B4 in Ca+2 -ionophore -activated human polymorphonuclear (HPMN) leukocytes.; format: functional; in short: as §2
# [4] = Maximum concentration of unchanged drug in rat plasma in the period 0-24 hr after dosing; format: ADME, organism-based
# In short: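 Rats dosed orally as HCl salt in 0.5% methocel suspension (10 mL/kg); jugular blood drawn before dosing and 0.5, 1, 2, 4, 6, 8, 10, 24 h after. Plasma deproteinized with equal volume acetonitrile; parent drug measured by reverse-phase HPLC peak area against standard curves from spiked rat plasma.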
# [5] = Bioavailability in rat (Sprague-Dawley) (male); format: ADME, organism-based; settings: in vivo
# In short: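 Oral dosing as HCl salt in 0.5% methocel suspension at 20 mg/kg (10 mL/kg); iv dosing of free base in PEG-400/water (3:1) at 5 mg/kg into jugular vein. Serial jugular blood to 24 h; plasma protein precipitated with acetonitrile, parent quantified by reverse-phase HPLC against spiked-plasma standards. F = (AUCpo × dose_iv)/(AUCiv × dose_po) × 100, over 0-24 h.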
# [6] = test system: Ovis aries; assay: Compound was tested for inhibition of Ascaris -induced bronchoconstriction in sheep at 2.5 ug/kg intravenous administration; format: functional
# In short: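 Conscious allergic sheep (n = 4) received an iv bolus of 0.2 mg/kg and then a constant iv infusion of 2.5 µg/kg/min before Ascaris antigen challenge. Percent inhibition was scored separately for the early-phase and late-phase bronchoconstriction.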
# [7] = organism: Rattus norvegicus; assay: Inhibition of LTB4 levels in rat pleural exudates; format: functional
# In short: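 Rat pleurisy: carrageenan injected into the pleural cavity, followed 16-20 h later by ionophore A23187; LTB4 measured in pleural exudate 6 h after oral dosing; ED50 derived.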
# [8] = Compound was tested for inhibition of Ascaris -induced bronchoconstriction in squirrel monkeys; format: functional
# [9] = test system: Canis familiaris; assay: Ex Vivo generation of LTB4 by whole blood stimulated with calcium ionophore A-23187 in anesthetized dogs; format: functional, Canis lupus familiaris
# In short: (§3)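 Anesthetized dogs receiving iv infusion (µg/kg/min, dose-ranging). Baseline urinary LTE4 excretion measured over 5-7 h after infusion start; ex vivo LTB4 generation by whole blood stimulated with calcium ionophore A23187. ED50 in µg/kg/min.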
# [10] = organism: Canis familiaris; assay: Inhibition of urinary LTE4 levels in dogs; format: functional, Canis lupus familiaris, Urine; in short: as §3
# [11] = test system: Rattus norvegicus; assay: compound was tested for inhibition of ovalbumin- induced dyspnea in inbred hyperreactive rats at 0.5 mg/kg; format: functional
# [12] = biological target: T1, Polyunsaturated fatty acid 5-lipoxygenase; assay: Compound was evaluated for the potency to inhibit oxidation of arachidonic acid by human recombinant 5-Lipoxygenase using a spectrophotometric assay; format: functional; in short: as §1
# [13] = Plasma half-life in dogs in the presence of PEG 400/water(3:1); format: ADME, organism-based, Canis lupus familiaris; settings: dog
# In short: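 Dog PK: free base given iv in PEG-400/water (3:1); plasma levels followed and half-life estimated from the intravenous administration.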
# [14] = Plasma half-life in rats in the presence of PEG 400/water(3:1); format: ADME, organism-based; settings: rat
IC50 [1] [nM],IC50 [2] [nM],IC50 [3] [nM],SMILES,other results
100,100,10,N#Cc1cc(-c2ccoc2)c2ccc(OCc3cncc(C4(O)CCOCC4)c3)cc2c1,–
70,50,3.5,N#Cc1cc(-c2ccoc2)c2ccc(OCc3cc(C4(O)CCOCC4)ccn3)cc2c1,–
–,250,5,N#Cc1cc(-c2ccoc2)c2ccc(OCc3ccnc(C4(O)CCOCC4)c3)cc2c1,IC50 [12]: 350 nM

# Second part, the compound before the results:
SMILES,IC50 [1] [nM],IC50 [2] [nM],IC50 [3] [nM],other results
N#Cc1cc(-c2ccoc2)c2ccc(OCc3csc(C4(O)CCOCC4)n3)cc2c1,160,300,9,–
CC(c1cc2ccccc2s1)N(O)C(N)=O (stereo not given) [ZILEUTON],–,2000,–,–
N#Cc1cc(-c2ccoc2)c2ccc(OCc3cccc(C4(O)CCOCC4)c3)cc2c1,–,–,–,Cmax [4]: 1000 nM; bioavailability [5]: < 5%
CC(C)(C)Sc1c(CC(C)(C)C(=O)O)n(Cc2ccc(Cl)cc2)c2ccc(OCc3ccc4ccccc4n3)cc12 [QUIFLAPON],–,–,–,inhibition in vivo at 0.0025 mg/kg [6]: > 75%; ED50 [7]: 0.15 mg/kg; Inhibition [8]: 71%; ED50 [9]: 0.5 µg/min/kg; ED50 [10]: 1 µg/min/kg; inhibition in vivo at 0.5 mg/kg [11]: 56%
N#Cc1cc(-c2ccoc2)c2ccc(COc3cccc(C4(O)CC5COC(C4)O5)n3)cc2c1 (stereo not given),80,67,3.1,–
N#Cc1cc(-c2ccoc2)c2ccc(OCc3ccc4ccc(C5(O)CCOCC5)cc4n3)cc2c1,1000,–,44,–
N#Cc1cc(-c2ccoc2)c2ccc(OCc3cccc(C4(O)CC5COC(C4)O5)n3)cc2c1 (stereo not given),20,42,1.6,half-life [13]: 16 h; half-life [14]: 5 h; inhibition in vivo at 0.0025 mg/kg [6]: 50%; ED50 [7]: 0.3 mg/kg; Inhibition [8]: 53%; ED50 [9]: 0.45 µg/min/kg; ED50 [10]: 0.23 µg/min/kg; inhibition in vivo at 0.5 mg/kg [11]: 60%
N#Cc1cc(-c2ccoc2)c2ccc(OCc3cccc(C4(O)CCOCC4)n3)cc2c1,–,30,0.6,IC50 [12]: 15 nM
